33 compounds from ChEMBL document CHEMBL1287658, “Reinvestigation of structure-activity relationship of methoxylated chalcones as antimalarials: synthesis and evaluation of 2,4,5-trimethoxy substituted patterns as lead candidates derived from abundantly available natural β-asarone” (Eur J Med Chem, 2010) can be followed below.

The test system of series [1] is Plasmodium falciparum. Nature of the series: Antimalarial activity against chloroquine-sensitive Plasmodium falciparum 3D7 infected in human O+ erythrocytes after 72 hrs by SYBR Green-1 fluorescence based assay. The class given is functional, organism-based. The following applies: 3D7, 72 h. The essentials: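 P. falciparum 3D7 kept in O+ human erythrocytes, 4% hematocrit, RPMI 1640 with Albumax, hypoxanthine and gentamicin, 37 °C under 5% O2/5% CO2/90% N2. Sorbitol-synchronized rings were plated at 2% hematocrit, 1% parasitemia with drug 0–10^-4 M (0.4% DMSO final), triplicate wells, 72 h. SYBR Green I read at ex 497/em 520 nm. IC50 by visual matching of 50% growth inhibition.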

Series [2] deals with Plasmodium falciparum. The experiment in a line: Inhibition of Plasmodium falciparum-mediated human hemoglobin degradation at 100 uM. The class given is functional, organism-based.
A short description of series [3]: Selectivity index, ratio of TC50 for human HeLa cells to IC50 for Plasmodium falciparum 3D7. Format: toxicity, cell-based. The essentials:
(§1)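 Selectivity index was TC50 (24 h MTT in HeLa or L929) divided by IC50 against 3D7 (72 h SYBR Green I growth assay).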

Series [4] relates to Plasmodium falciparum. The experiment in a line: Resistance index, ratio of IC50 for Plasmodium falciparum Dd2 to IC50 for Plasmodium falciparum 3D7. The class given is functional. The essentials:
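Ratio of IC50 against Dd2 to IC50 against 3D7. Both IC50s come from the same 72 h SYBR Green I assay: sorbitol-synchronised rings, 2% hematocrit, 1% parasitemia, 0 to 10^-4 M in triplicate, 0.4% final DMSO. Each IC50 taken by visual matching of 50% growth inhibition.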

A short description of series [5]: Selectivity index, ratio of TC50 for mice (Mus musculus) L929 cells to IC50 for Plasmodium falciparum 3D7. The class given is toxicity, cell-based. The essentials:
as §1

The test system of series [6] is Plasmodium falciparum. Nature of the series: Antimalarial activity against chloroquine-resistant Plasmodium falciparum Dd2 infected in human O+ erythrocytes after 72 hrs by SYBR Green-1 fluorescence based assay. Format: functional, organism-based. The following applies: Dd2, 72 h. The essentials: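 Ring-stage culture (5% sorbitol synchronised) plated at 2% hematocrit, 1% parasitemia in RPMI 1640 with 0.5% Albumax, hypoxanthine, gentamicin; 37 °C, 5% O2/5% CO2/90% N2. Compounds from DMSO stock, final 0.4% DMSO, 0 to 10^-4 M, triplicate wells. 72 h, then SYBR Green I fluorescence (ex 497/em 520 nm). IC50 by visual matching of 50% growth inhibition.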

Series [7] deals with HeLa. The experiment in a line: Cytotoxicity against human HeLa cells assessed as cell viability after 24 hrs by MTT assay. Format: cell-based. The essentials: (§2)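 HeLa and L929 cells were grown in RPMI with 10% FBS, seeded at 10⁴ cells/well overnight, then exposed to drug for 24 h at 37 °C, 5% CO2. DMSO at 10% final was the positive control. MTT was added for 4 h, then formazan was dissolved in DMSO and read at 570 nm. TC50 was taken from dose-response curves.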
In general terms: Formazan colour is commonly taken as a measure of viable cells.

Series [8] deals with L929. Nature of the series: Cytotoxicity against mouse L929 cells assessed as cell viability after 24 hrs by MTT assay. The following applies: l929, 24 h. Format: cell-based. The essentials:
as §2

One may read the IC50 as the point on the concentration scale where inhibition reaches its midpoint. High values mean lower potency, low ones higher potency.

Molecules are shown by their SMILES. Activity calls are given as the source filed them. The rule behind the calls is not given here.

For `O=C(/C=C/c1ccc(Cl)cc1)c1ccc(Cl)cc1` [4',4-DICHLOROCHALCONE], it took 65 µM to reach half-maximal inhibition in series [1] (IC50). In addition, the inhibition entry in series [2] is “inactive”.
In the same order, the values of `C=CCn1cc(/C(=C\C(=O)c2ccc(Br)cc2)c2cc(OC)c(OC)cc2OC)c2ccccc21` are 17.5 µM and “inactive”.
Take `COc1ccc(/C=C/C(=O)c2ccc(Cl)cc2)c(OC)c1`: the selectivity ratio in series [3] was more than 16.6; in series [5], 14.6. The IC50 in series [1] turned out to be 6 µM; in series [6], 6.8 µM. In addition, the “Ratio IC50” value in series [4] stood at 1.1. Also, in series [2], the inhibition entry was “inactive”.
As for `COc1cc(OC)c(OC)cc1/C=C/C(=O)c1ccc(Cl)cc1`, the selectivity ratio in series [3] worked out at 9; in series [5] it was 8.3. In addition, the values for the IC50 in series [1] and in series [6] were 4 µM and 6.9 µM, respectively. For the same compound, the “Ratio IC50” value in series [4] came to 1.7. For the same compound, the inhibition entry in series [2] was “inactive”.
Take `C=CCn1cc(C(CC(=O)c2ccc(Cl)cc2)c2cc(OC)c(OC)cc2OC)c2ccccc21` (centres undefined): in series [1], the IC50 came to 8.4 µM. For the same compound, in series [2], the inhibition result is “inactive”.
`COc1cc(OC)c(OC)cc1/C=C/C(=O)c1ccc(Cl)c(Cl)c1` gave an IC50 in series [1] of more than 20 µM. In addition, the inhibition result in series [2] was “inactive”.
Taken in the same sequence, the figures for `COc1cc(OC)c(OC)cc1/C=C/C(=O)c1ccc(C#N)cc1` were more than 100 µM and “inactive”.
Taken in the same sequence, the figures for `COc1cc(OC)c(/C=C/C(=O)c2ccc(Cl)cc2)c(OC)c1` were 8 µM and “inactive”.
`COc1ccc(C(=O)/C=C/c2ccc(Cl)cc2)cc1` had an IC50 in series [1] of 88 µM. Further, the inhibition entry in series [2] was “inactive”.
In the same order, the values of `COc1ccc(C(=O)/C=C/c2cc(OC)c(OC)cc2OC)cc1` are 11.5 µM and “inactive”.
Taken in the same sequence, the figures for `O=C(/C=C/c1ccco1)c1ccc([N+](=O)[O-])cc1` were more than 200 µM and “inactive”.
Taken in the same sequence, the figures for `COc1ccc(/C=C/C(C)=O)c(OC)c1` were 48.5 µM and “inactive”.
In series [1], `COc1cc(OC)c(C(CC(=O)c2ccc(Cl)cc2)c2c[nH]c3ccccc23)cc1OC` (centres undefined) had an IC50 of 8.6 µM. In addition, the inhibition result in series [2] is “inactive”.
Taken in the same sequence, the figures for `C=CCOc1ccc(C(=O)/C=C/c2ccc(Cl)cc2)cc1` were 75 µM and “inactive”.
Take `COc1cc(OC)c(OC)cc1/C=C/C(=O)c1ccc(Br)cc1`: the selectivity ratio stood at 31.7 in series [3] and 55.6 in series [5]. Also, the IC50 in series [1] was 1.8 µM; in series [6], 5 µM. The Activity entry in series [7] and in series [8] was “Non-toxic” throughout. In series [4], the “Ratio IC50” value was determined as 2.8. Moreover, the inhibition entry in series [2] is “inactive”.
For `COc1cc(OC)c(OC)cc1/C=C/C(=O)c1ccc(I)cc1`, the selectivity ratio in series [3] is 50; in series [5], more than 50. Moreover, the IC50 in series [1] is 2 µM; in series [6] it was 7.5 µM. The Activity result in series [7] and in series [8] was “Non-toxic” each time. Moreover, in series [4], the “Ratio IC50” value turned out to be 3.7. Moreover, in series [2], the inhibition entry is “inactive”.
With `CCN(CC)CCCC(C)Nc1ccnc2cc(Cl)ccc12` (centres undefined), the inhibition entry in series [2] was “inactive”.
Turning to `COc1cc(/C=C/C(=O)c2ccc(Cl)cc2)cc(OC)c1OC`, the selectivity ratio in series [3] was 3; in series [5] it was 2.8. Also, the IC50 in series [1] came to 4.6 µM; in series [6], 11.5 µM. Moreover, in series [4], the “Ratio IC50” value amounted to 2.5. Moreover, the inhibition entry in series [2] was “inactive”.
As for `C=CC(C)(C)c1cc(/C=C/C(=O)c2ccc(O)cc2)c(OC)cc1O` [LICOAGROCHACONE A], the 50% inhibitory concentration (IC50) in series [1] came to 4.1 µM. In addition, the inhibition entry in series [2] was “inactive”.
Taken in the same sequence, the figures for `COc1ccc(C(=O)/C=C/c2ccc(Cl)c(Cl)c2)cc1` were more than 200 µM and “inactive”.
In the same order, the values of `O=C(/C=C/c1cccs1)c1ccc([N+](=O)[O-])cc1` are 170 µM and “inactive”.
In the same order, the values of `O=C(/C=C/c1ccc(Cl)cc1)c1ccc([N+](=O)[O-])cc1` are 78 µM and “inactive”.
The compound `COc1ccc(/C=C/C(=O)c2ccc(Cl)cc2)cc1` registered an IC50 in series [1] of 28.8 µM. Besides, the inhibition result in series [2] is “inactive”.
Taken in the same sequence, the figures for `COc1cc(OC)c(OC)cc1/C=C/C(=O)c1ccc(-c2ccc(Br)cc2)cc1` were 47 µM and “inactive”.
In the same order, the values of `COc1cc(OC)c(OC)cc1CCC(O)c1ccc(Cl)cc1` (centres undefined) are 50 µM and “inactive”.
In the same order, the values of `COc1cc(OC)c(OC)cc1/C=C/C=C/C(=O)c1ccc(Br)cc1` are 12.2 µM and “inactive”.
In series [1], `O=C(/C=C/c1ccc(Cl)cc1)c1ccc(Br)cc1` returned an IC50 of 50 µM. The inhibition result in series [2] was “inactive”.
As for `O=C(/C=C/c1ccc(Cl)cc1)c1ccc(O)cc1`, the IC50 in series [1] is 30 µM. For the same compound, the inhibition result in series [2] was “inactive”.
As to `COc1cc(OC)c(OC)cc1/C=C/C(=O)c1ccc([N+](=O)[O-])cc1`, the IC50 in series [1] is more than 200 µM. In addition, the inhibition result in series [2] is “inactive”.
Taken in the same sequence, the figures for `COc1cc(OC)c(OC)cc1/C=C/C(=O)/C=C/c1ccc(Br)cc1` were 18 µM and “inactive”.
In the same order, the values of `COc1cc(OC)c(OC)cc1CCC(=O)c1ccc(Cl)cc1` are 64 µM and “inactive”.
Taken in the same sequence, the figures for `O=C(/C=C/c1ccc(Cl)cc1)c1ccc2c(c1)OCO2` were 97.9 µM and “inactive”.
In series [1], `COc1cc(OC)c(OC)cc1/C=C/C(=O)c1ccc(OC)c(OC)c1OC` returned an IC50 of 7.8 µM. Moreover, the inhibition result in series [2] was “inactive”.
